The target in test [1] is Botulinum neurotoxin type A (Clostridium botulinum) (UniProt P0DPI0). The test can be described thus: Inhibition of clostridium botulinum BoNT/A-mediated SNAP-25 substrate cleavage in chicken neurons at 30 uM preincubated for 15 mins before substrate addition.
Test [2] has as its target T1, Botulinum neurotoxin type A (Clostridium botulinum, UniProt P0DPI0). The test is described as follows: Inhibition of Clostridium botulinum BoNT/A light chain-mediated SNAP-25 substrate cleavage after 40 mins by FRET assay. The essentials: (§1)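 Recombinant BoNT/A LC at 2 nM was incubated with 20 μM SNAP-25 peptide (AA 187–203, DnpK/daciaC-labelled) for 40 min at 37 °C. Cleaved-substrate fluorescence was read at 485 nm with excitation at 398 nm. IC50 is the compound concentration giving 50% inhibition, averaged over two experiments.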

The target in a further test is T2, Lethal factor (Bacillus anthracis, UniProt P15917).
T2 sequence (P15917 whole entry): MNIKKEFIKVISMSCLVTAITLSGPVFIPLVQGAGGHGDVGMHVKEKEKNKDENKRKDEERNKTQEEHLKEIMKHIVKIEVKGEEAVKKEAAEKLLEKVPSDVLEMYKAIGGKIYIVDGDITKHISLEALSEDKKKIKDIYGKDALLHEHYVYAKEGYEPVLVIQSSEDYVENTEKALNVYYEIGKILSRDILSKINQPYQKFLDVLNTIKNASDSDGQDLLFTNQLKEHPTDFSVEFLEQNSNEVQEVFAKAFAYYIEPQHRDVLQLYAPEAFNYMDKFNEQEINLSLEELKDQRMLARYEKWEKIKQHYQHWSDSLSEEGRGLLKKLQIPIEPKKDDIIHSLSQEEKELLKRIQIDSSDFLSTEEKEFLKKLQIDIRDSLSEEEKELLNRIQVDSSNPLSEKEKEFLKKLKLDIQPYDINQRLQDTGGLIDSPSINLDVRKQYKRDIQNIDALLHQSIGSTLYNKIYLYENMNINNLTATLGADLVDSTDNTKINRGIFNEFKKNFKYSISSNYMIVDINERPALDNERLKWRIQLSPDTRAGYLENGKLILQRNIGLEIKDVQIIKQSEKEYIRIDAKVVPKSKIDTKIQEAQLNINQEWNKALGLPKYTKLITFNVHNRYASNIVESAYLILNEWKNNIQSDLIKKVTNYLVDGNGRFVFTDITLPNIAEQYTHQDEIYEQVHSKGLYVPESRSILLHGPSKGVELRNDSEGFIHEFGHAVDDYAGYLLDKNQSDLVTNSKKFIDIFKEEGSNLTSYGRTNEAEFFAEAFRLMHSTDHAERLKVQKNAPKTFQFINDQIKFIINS
The test is described as follows: Inhibition of Bacillus anthracis lethal factor using MCA-KKVYPYPME[dnp]Kamide peptide substrate after 30 mins by FRET assay.

Test [3] addresses T3, Lethal factor (Bacillus anthracis) (UniProt P15917).
T3 sequence (whole entry): T2 sequence (P15917 whole entry)
The test is described as follows: Inhibition of Bacillus anthracis lethal factor using MCA-KKVYPYPME[dnp]Kamide peptide substrate at 100 uM after 30 mins by FRET assay.

Test [4] addresses T1, Botulinum neurotoxin type A. The test can be described thus: Inhibition of Clostridium botulinum botulinum neurotoxin type A light chain. In short, it runs like this: as §1

Each structure is given as a SMILES string. Peptide text beside a SMILES is read from it. * marks the point of attachment. X1 = O=C(C(S)Cc1ccccc1)*

T1 sequence (P0DPI0 2-448 limits assumed): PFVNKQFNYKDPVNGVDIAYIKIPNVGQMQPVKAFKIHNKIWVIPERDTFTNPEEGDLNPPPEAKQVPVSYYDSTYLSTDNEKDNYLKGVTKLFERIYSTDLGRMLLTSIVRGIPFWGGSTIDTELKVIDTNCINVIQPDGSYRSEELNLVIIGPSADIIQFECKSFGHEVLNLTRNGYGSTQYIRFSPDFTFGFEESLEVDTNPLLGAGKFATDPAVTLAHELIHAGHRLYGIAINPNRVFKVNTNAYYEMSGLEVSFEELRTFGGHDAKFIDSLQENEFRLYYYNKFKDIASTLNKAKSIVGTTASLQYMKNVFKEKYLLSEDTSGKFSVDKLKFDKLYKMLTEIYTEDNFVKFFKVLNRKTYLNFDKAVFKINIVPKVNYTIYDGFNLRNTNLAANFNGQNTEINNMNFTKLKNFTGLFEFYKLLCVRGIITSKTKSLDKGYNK
Botulinum neurotoxin type A (Clostridium botulinum), sequence (P0DPI0 2-448 limits assumed): as above

As usually defined, the inhibition is the share of the control response that was lost under treatment. Read a low inhibition as little suppression. In test [1], `N=C(N)c1ccc(Oc2ccc(-c3cc4ccc(C(=N)N)cc4[nH]3)cc2)cc1` displayed an inhibition of 42%.

In general, IC50 refers to the concentration at which inhibition is half-maximal. As for `N#C/C(=C\c1ccc(-c2cccs2)s1)c1nc2ccccc2s1`, the IC50 (in test [2]; on Lethal factor) was greater than 100 µM throughout.

The molecule `N#C/C(=C\c1ccc(-c2cccs2)s1)c1nc2ccccc2o1` returned an IC50 in test [2] greater than 100 µM.

`N#C/C(=C\c1c[nH]c2ccc(Br)cc12)c1nc2ccccc2[nH]1` displayed an IC50 in test [2] greater than 100 µM. For the same molecule, the inhibition in test [3] stood at 60%.

With `Cc1c(/C=C(\C#N)c2nc3ccccc3[nH]2)sc2ccccc12`, the IC50 (in test [2]; against Lethal factor) was greater than 100 µM each time.

Turning to `Cc1ccc(/C=C(\C#N)c2nc3ccccc3[nH]2)s1`, the IC50 (in test [2]; against Lethal factor) was greater than 100 µM in each case.

In general, Ki refers to the equilibrium dissociation constant of an inhibitor or competing ligand from its target. Read a low Ki as tighter binding. Take `CSCC[C@H](NC(=O)[C@H](CCCCN)NC(=O)[C@@H](NC(=O)[C@H](C)NC(=O)[C@H](CCCNC(=N)N)NC(=O)C(S)Cc1ccccc1)[C@@H](C)O)C(=O)N[C@@H](CC(C)C)C(=O)O` (stereo partly drawn) (X1-RATKML-OH): in test [4], the affinity corresponds to a Ki of 330 nM.

`N#C/C(=C\c1ccc(-c2ccco2)s1)c1nc2ccccc2[nH]1`: the IC50 in test [2] is 59 µM; against Lethal factor, greater than 100 µM.

In the case of `N#C/C(=C\c1ccc(-c2cccs2)o1)c1nc2ccccc2[nH]1`, the IC50 (in test [2]; on Lethal factor) was greater than 100 µM each time.

On to `Cc1cc(/C=C(\C#N)c2nc3ccccc3[nH]2)sc1C`, for which the IC50 (in test [2]; at Lethal factor) was greater than 100 µM each time.

In the case of `COc1ccc(/C=C(\C#N)c2nc3ccccc3[nH]2)cc1Br`, the IC50 (in test [2]; against Lethal factor) was greater than 100 µM throughout.

Regarding `COc1ccc(/C=C(\C#N)c2nc3ccccc3[nH]2)cc1Cl`, the half-inhibitory concentration (IC50) (in test [2]; at Lethal factor) was greater than 100 µM throughout.

Turning to `N#C/C(=C\c1c[nH]c2c1ccc1ccccc12)c1nc2ccccc2[nH]1`, the IC50 (in test [2]; against Lethal factor) was greater than 100 µM in each case.

In turn, `Cn1c(/C(C#N)=C/c2ccc(-c3cccs3)s2)[n+](C)c2ccccc21` showed an IC50 in test [2] greater than 100 µM.

On to `N#C/C(=C\c1ccc(-c2ccccc2)cc1)c1nc2ccccc2[nH]1`, for which the IC50 in test [2] was 86 µM; against Lethal factor it was greater than 100 µM.

The molecule `N#C/C(=C\c1c(Cl)ncnc1Cl)c1nc2ccccc2[nH]1` gave an IC50 against Lethal factor greater than 100 µM.

For `COc1ccc(/C=C(\C#N)c2nc3ccccc3[nH]2)cc1OC`, the IC50 (in test [2]; against Lethal factor) was greater than 100 µM each time.

Regarding `N#C/C(=C\c1ccc(-c2cccs2)s1)c1cc2ccccc2[nH]1`, the IC50 (in test [2]; against Lethal factor) was greater than 100 µM each time.

With `COc1cc(/C=C(\C#N)c2nc3ccccc3[nH]2)cc(Cl)c1O`, the concentration for half-maximal inhibition (IC50) is 59 µM in test [2] and greater than 100 µM at Lethal factor.

Turning to `N#C/C(=C\c1ccc(-c2cccs2)s1)c1ccc2ccccc2n1`, the IC50 (in test [2]; against Lethal factor) was greater than 100 µM throughout.

Take `N#C/C(=C\c1c[nH]c2cccc([N+](=O)[O-])c12)c1nc2ccccc2[nH]1`: the IC50 (in test [2]; at Lethal factor) was greater than 100 µM throughout.

With `COc1ccc(/C=C(\C#N)c2nc3ccccc3[nH]2)cc1F`, the IC50 (in test [2]; against Lethal factor) was greater than 100 µM throughout.

In the case of `N#C/C(=C\c1cccs1)c1nc2ccccc2[nH]1`, the 50% inhibitory concentration (IC50) (in test [2]; on Lethal factor) was greater than 100 µM throughout.

Regarding `N#C/C(=C\c1cc(-c2ccccc2)cnc1Cl)c1nc2ccccc2[nH]1`, the half-maximal inhibitory concentration (IC50) (in test [2]; against Lethal factor) was greater than 100 µM throughout.

These data come from ChEMBL document CHEMBL1933027, “Time-dependent botulinum neurotoxin serotype A metalloprotease inhibitors” (Bioorg Med Chem, 2011).
